Drawing on PubChem BioAssay AID2097 (Broad Institute, 2009), this text covers activity score (negative = inhibition) for 26 molecules.

The structures appear in SMILES notation. In all, about 300,000 compounds went through this assay and about 120 (0.04%) were called active. The list comes from a sample in which actives are over-represented; it also holds similar structures and randomly drawn compounds. Values without a mark were called inactive.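 Rule for the calls: active = more than half of replicate wells score below -50%, meaning over 50% inhibition versus plate controls; inconclusive = some replicates but at most half score below -50%; inactive = no replicate scores below -50%.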

Sequence of Glycogen synthase kinase-3 beta (Homo sapiens) (P49841 whole entry, looked up): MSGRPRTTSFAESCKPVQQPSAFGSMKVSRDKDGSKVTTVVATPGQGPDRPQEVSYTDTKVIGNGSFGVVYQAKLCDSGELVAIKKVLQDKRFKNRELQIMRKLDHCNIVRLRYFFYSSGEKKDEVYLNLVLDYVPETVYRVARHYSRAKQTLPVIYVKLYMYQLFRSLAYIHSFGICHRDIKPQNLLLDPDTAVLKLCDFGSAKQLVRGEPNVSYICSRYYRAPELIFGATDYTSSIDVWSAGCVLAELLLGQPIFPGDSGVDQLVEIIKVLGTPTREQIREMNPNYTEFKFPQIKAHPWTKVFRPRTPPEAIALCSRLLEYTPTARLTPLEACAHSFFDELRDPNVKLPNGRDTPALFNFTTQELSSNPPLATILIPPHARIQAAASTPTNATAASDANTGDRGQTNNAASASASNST

This test concerns the target Glycogen synthase kinase-3 beta (Homo sapiens) (UniProt P49841). Description: human GSK3beta kinase inhibitors, primary screen, biochemical, cell-free homogeneous, HTS (AID 2097).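 Note: 0% = median DMSO wells and -100% = median GW8510 positive control wells.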 The settings on record: GST-GSK3beta kinase, ADP-Glo luminescence, 60 min; at 10 µM; stronger effect = lower value. In outline:
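Assay system: GST-tagged human GSK3beta kinase, cell-free; Input: 1.6 ng GSK3beta; Medium: Tris/MgCl2 kinase buffer; Timing: 60 min enzyme reaction, room temperature; Signal: ADP-Glo luminescence quantifying ADP generated by kinase; Evaluation: score relative to plate controls; Benchmarks: DMSO neutral wells and GW8510 at 20 µM as positive.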
With `O=c1[nH]c2ccccc2n2c(-c3ccccc3)nnc12`, the activity score (negative = inhibition) was -0.961%. As for `CCCCN(C(=O)CSCC(=O)Nc1ccc(OC)cc1)c1c(N)n(CCC)c(=O)[nH]c1=O`, the activity score (negative = inhibition) is -1.15%.

For the molecule `Cc1nnsc1S(=O)(=O)Cc1ccccc1Cl`, the activity score (negative = inhibition) is -0.424%.

As for `CC(=O)N1c2ccc(S(=O)(=O)N3CCCC(C(=O)Nc4ccc(C)cc4C)C3)cc2CC1C` (stereo unspecified), the activity score (negative = inhibition) was 0.432%. As for `CCOC(OCC)c1ccc(/C=C\c2nccc(N)n2)cc1`, the activity score (negative = inhibition) was -5.66%. As for `Cc1cccc(CCNS(=O)(=O)c2ccc(S(=O)(=O)NC3CCCC3)cc2)c1`, the figure is -0.921%; as for `COc1ccc(C)cc1N(C)C(=O)c1coc(=O)c2ccccc12`, 3.14%. As for `COc1ccc(Cl)cc1NC(=O)C(C)N1CCc2ccccc21` (stereo unspecified), the figure is 0.322%; as for `COC(=O)[C@]1(C)N[C@H](c2ccc(-c3ccc(Cl)c(Cl)c3)cc2)[C@@H]2C(=O)N(C)C(=O)[C@@H]21`, -2.15%; as for `Cc1cc(C)c(S(=O)(=O)c2ccccc2)c(OC(=O)c2c(F)cccc2Cl)n1`, 7.18%. The result for `N#Cc1ccccc1Sc1ccccc1C(=O)OCC(=O)NC1CCCCC1` reads 5.54%; that for `Cc1cc(Br)ccc1NC(=O)c1cnc(N2CCN(c3ccccn3)CC2)c2ccccc12`, -4.35%; that for `Cc1nnc(NC(=O)CCC(=O)N2CCC(C)CC2)s1`, 0.523%.

For the molecule `Cc1ccc(NC(=O)c2ccc(CSc3ncnc4nc[nH]c34)cc2)c(C)c1`, the activity score (negative = inhibition) is -7.49%. As for `Cc1ccc2nc(NC(=O)CSc3nc(=O)n(CCCN(C)C)c4c3CCC4)sc2c1`, the figure is 2.91%.

Regarding `Cn1c(=O)c(=O)n(C)c2cc(S(=O)(=O)CCC(=O)N3CCCCC3)ccc21`, the activity score (negative = inhibition) was 2.02%. As for `CCN(c1ccc2c(c1)OCO2)S(=O)(=O)c1cc(Br)cc2c1N(C(=O)C1CC1)CC2`, the activity score (negative = inhibition) was -2.85%. As for `CCC1(CC)NC(=O)N(CC(=O)OCC(=O)Nc2ccc(C(F)(F)F)cc2)C1=O`, the figure is -0.836%; as for `COC(=O)c1cc2n(n1)CCCNC2=O`, 2.64%.

For `O=C(NC1CCCC1)C(NS(=O)(=O)c1ccc(Br)s1)c1ccccc1` (stereo unspecified), the activity score (negative = inhibition) was -0.275%. As to `O=C(O)c1ccc2c(=O)n3c(nc2c1)/C(=C/c1ccc(OC(F)F)cc1OC(F)F)CC3`, the activity score (negative = inhibition) was -1.21%. As for `COCCNC(=O)C1CCN(S(=O)(=O)c2ccc3c(c2)OCCO3)CC1`, the figure is -2.22%; as for `O=C(Nc1cccc(F)c1)N1C2CCC1CC(O)(c1cccnc1)C2` (stereo unspecified), 2.54%. The result for `CC(C)NS(=O)(=O)c1ccc(OCC(=O)NC2CCCCCC2)cc1` reads 1.95%; that for `CC(C)NC(=O)c1ccccc1S(=O)c1ccccc1C#N` (stereo unspecified), -1.11%. As for `CC(=O)Nc1nc2c(s1)C(=O)NCC(C)(C)C2`, the figure is 3.79%.
